Inconclusive results are not listed.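 The calls were made as follows, unless noted: active = RAM network inhibition above 8.4% in each of two replicates, 3 SD over the compound average; inconclusive = above 8.4% inhibition in only one replicate; inactive = 8.4% inhibition or less in each replicate.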
Assays:
[1] = S. cerevisiae growth inhibition in permissive medium (OD615), pilot counter-assay for S. cerevisiae lifespan shortening project, permissive growth control (AID 705;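 active = growth inhibition above 25% in both replicates, a cutoff set 3 SD above the mean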); conditions: OD615, 24 h, at 10 µM, stronger effect = higher value
In short: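 System: S. cerevisiae with engineered DeaD lifespan system / Measured by: absorbance (optical density) at 615 nm / Read-out: reduction in yeast growth (OD615) / Times: 4 h cell pre-growth, 24 h exposure at 30 °C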

[2] = S. cerevisiae growth inhibition in restrictive medium, OD615, pilot screen, restrictive growth control, yeast lifespan reduction project (AID 706;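 active = growth inhibition above a set limit, 3 SD over mean compound inhibition, in both replicates, cut at about 43% in these data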;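 also: modified DeaD lifespan yeast strain shifted to restrictive glucose medium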); conditions: OD615, 48 h, at 10 µM, stronger effect = higher value
In short: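 System: Engineered S. cerevisiae DeaD strain | Buffer or medium: Glucose-based CSMM-D restrictive medium | Schedule: 4 h pre-incubation, 48 h exposure at 30 °C | Technique: Optical density at 615 nm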

[3] = doxorubicin toxicity protection in MRP-1 cells – H69AR cells, CellTiter-Glo, duplicate, MRP-1 activator project, pilot screen (AID 807;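 active = viability increase at or above a cutoff of the median across tested compounds plus 3 SD, cut at about 8.5% in these data, passing the limit was not always enough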;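 also: compound pretreatment 18-22 h then 72 h combined with doxorubicin; 0% = doxorubicin alone and 100% = vehicle without doxorubicin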); conditions: H69AR viability with doxorubicin, CellTiter-Glo luminescence; at 10 µM; stronger effect = higher value
[4] = viability of HCT116 without oncogenic beta-catenin – human colon tumor cells, pilot screen (AID 823;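 active = cell viability at or below a set limit in both duplicate runs, the limit being the all-compound median minus 4 SD, cut at about 23% in these data, passing the limit was not always enough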;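 also: 0% = wells killed by 20 µM Hyamine and 100% = untreated DMSO cell wells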); conditions: HCT116 beta-catenin knockout viability, CellTiter-Glo, 60 h; at 10 µM; stronger effect = lower value
[5] = viability of PTEN-null HCT116 cells – cell-based, HCT116 clonal line, CellTiter-Glo, pilot screen (AID 824;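 active = viability at or below 27.92% in each of two runs, the all-compound median minus 4 SD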;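 also: 0% = 20 µM Hyamine control and 100% = vehicle cell control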); conditions: HCT116 PTEN-deleted viability, 60 h, at 10 µM, stronger effect = lower value
[6] = RAM pathway blockade in budding yeast – dse1pr::URA3 reporter, 5-FOA selection, pilot screen (AID 869;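 active = inhibition over a set limit, the all-compound mean plus 3 SD, in both replicate runs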;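 also: 0% = DMSO wells with no growth and 100% = 10 µM 1-NA-PP1 with full growth; RAM network block rescues cells from 5-FOA so hits raise OD615 growth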); conditions: S. cerevisiae dse1pr::URA3 5-FOA growth, OD615, 2 d; at 10 µM; stronger effect = higher value; strain carries analog-sensitive mutant Cbk1 kinase
[7] = RAM signaling pathway blockade in yeast – S. cerevisiae, Pdr1DBD-CYC8 efflux-inhibited sensitized strain, primary screen (AID 1298);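 also: 0% = DMSO untreated cells without growth and 100% = 10 µM 1-NA-PP1 full growth; higher means more yeast growth rescued from 5-FOA killing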; conditions: S. cerevisiae cbk1-as DSE1-URA3 strain, 5-FOA growth OD615, 2 d; at 50 µM; stronger effect = higher value

CCOCCn1c(SCc2ccccc2)nc2c1c(=O)[nH]c(=O)n2C
inactive: growth inhibition [1] -16.6% | growth inhibition [2] -27.6% | viability increase [3] -1.41% | viability [4] 104% | viability [5] 96.7% | inhibition [6] 0.205% | RAM network inhibition [7] 7.51%

O=C1Nc2ccccc2C(O)(C(=O)NCc2ccc3c(c2)OCO3)N1c1ccccc1 (centres undefined)
inactive: growth inhibition [1] -2.08% | growth inhibition [2] -15.5% | viability increase [3] -3.17% | viability [4] 91.7% | viability [5] 92.5% | inhibition [6] 0.54% | RAM network inhibition [7] 0.05%

CCCCCn1c(CNC(=O)CCC)nc2ccccc21
inactive: growth inhibition [1] -7.29% | growth inhibition [2] -2.36% | viability increase [3] -2.97% | viability [4] 101% | viability [5] 96.4% | inhibition [6] 2.5% | RAM network inhibition [7] 0.64%

O=C(c1ccc(CS(=O)(=O)c2ccc(Br)cc2)o1)N1CCN(c2ccccn2)CC1
inactive: growth inhibition [1] -5.91% | growth inhibition [2] -14.9% | viability increase [3] -3.76% | viability [4] 98.8% | viability [5] 84.4% | inhibition [6] 1.34% | RAM network inhibition [7] 4.8%

O=C(O)Cc1ccc(NC(=O)C2CC=CCC2C(=O)O)cc1 (centres undefined)
inactive: growth inhibition [1] -7.36% | growth inhibition [2] 1.55% | viability increase [3] 1.02% | viability [4] 102% | viability [5] 104% | inhibition [6] 3.26% | RAM network inhibition [7] 8.93%

CCOC(=O)C(C)n1cnc2sc3c(c2c1=O)CCC3 (centres undefined)
inactive: growth inhibition [1] -8.5% | growth inhibition [2] -7.75% | viability increase [3] -1.76% | viability [4] 95.7% | viability [5] 99.6% | inhibition [6] 0.575% | RAM network inhibition [7] 1.15%

Cc1cc2ccccc2n1CCNC(=O)C(C)(C)C
inactive: growth inhibition [1] 3.07% | growth inhibition [2] 7.19% | viability increase [3] -0.5% | viability [4] 96.6% | viability [5] 103% | inhibition [6] 1.72% | RAM network inhibition [7] -1.8%

COc1ccccc1CNC(=O)CCn1c(=O)oc2ccccc21
inactive: growth inhibition [1] 5.65% | growth inhibition [2] 6.41% | viability increase [3] -3.05% | viability [4] 104% | viability [5] 96.2% | inhibition [6] 2.48% | RAM network inhibition [7] 5.75%

CC(=O)N1CSCC1C(=O)N1CCN(c2ccc(N3CCOCC3)nn2)CC1 (centres undefined)
inactive: growth inhibition [1] 5.2% | growth inhibition [2] 12.4% | viability increase [3] -0.66% | viability [4] 103% | viability [5] 95.1% | inhibition [6] 1.55% | RAM network inhibition [7] 0.26%

CCOC(=O)c1oc2cc(O)ccc2c(=O)c1-c1ccccc1OC
inactive: growth inhibition [1] -11.6% | growth inhibition [2] -0.685% | viability increase [3] -1.98% | viability [4] 98.4% | viability [5] 92% | inhibition [6] -0.595% | RAM network inhibition [7] 5.56%

CCOc1ccc(C2C(C#N)=C(N)SC(N)=C2C#N)cc1OCC
inactive: growth inhibition [1] 12.6% | growth inhibition [2] -4.33% | viability increase [3] -0.77% | viability [4] 103% | viability [5] 91.5% | inhibition [6] 0.96% | RAM network inhibition [7] 7.43%

CC1CC(C)CN(CCCNC(=O)CNC(=O)Cn2ccc3ccccc3c2=O)C1 (centres undefined)
inactive: growth inhibition [1] -3% | growth inhibition [2] -19.7% | viability increase [3] -0.78% | viability [4] 104% | viability [5] 98.9% | inhibition [6] 0.76% | RAM network inhibition [7] 2.22%

Cc1occc1-c1nc(-c2ccccn2)no1
inactive: growth inhibition [1] -14.3% | growth inhibition [2] 3.22% | viability increase [3] -4.5% | viability [4] 71.2% | viability [5] 67.7% | inhibition [6] 0.16% | RAM network inhibition [7] 1.6%

C=CCOC(=O)C1=C(C)NC(=O)NC1c1ccc(Cl)cc1 (centres undefined)
inactive: growth inhibition [1] -3.88% | growth inhibition [2] -3.15% | viability increase [3] 0.95% | viability [4] 102% | viability [5] 88.2% | inhibition [6] -0.115% | RAM network inhibition [7] 2.31%

CC(=O)C1=C(O)C(=O)N(c2nnn(C)n2)C1c1cccs1 (centres undefined)
inactive: growth inhibition [1] -9.56% | growth inhibition [2] -6.22% | viability increase [3] -1.76% | viability [4] 107% | viability [5] 95.8% | inhibition [6] 2.02% | RAM network inhibition [7] 0.72%

CC(=O)c1sc(NC(=O)c2ccco2)nc1-c1ccccc1
inactive: growth inhibition [1] -6.58% | growth inhibition [2] 6.05% | viability increase [3] -1.39% | viability [4] 103% | viability [5] 87.7% | inhibition [6] 1.87% | RAM network inhibition [7] 1.69%

CCC/C(O)=C1\C(=O)CC(C)(C)CC1=Nc1ccccc1OC
inactive: growth inhibition [1] -18.3% | growth inhibition [2] -21.1% | viability increase [3] -2.83% | viability [4] 87.6% | viability [5] 87% | inhibition [6] 3.95% | RAM network inhibition [7] 9.85%

From PubChem BioAssay
